Experimental findings from ChEMBL document CHEMBL1133099, “Structure-property model for membrane partitioning of oligopeptides” (J Med Chem, 2000) are described below.

Structures are written as SMILES. Residues, ends and D or L forms follow the SMILES beside them. Where only a bound is given, the exact number is not on record here.

What all share (format): physicochemical
Data set [1] in a line: Ionization constant (pKa1) values were determined by potentiometric titrations. The note with it: read-out: pKa1.
Data set [2] in a line: pKa2 values were determined by potentiometric titrations. The note with it: read-out: pKa2.
The nature of data set [3]: Distribution coefficient between n-octanol and hanks buffered saline solution. An outline of the steps:
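Distribution between n-octanol and Hanks buffered saline at pH 7.4, measured by the shake-flask method.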

Data set [4] can be described thus: Ionization constant (pKa2) values were determined by potentiometric titrations. Particulars: read-out: pKa2.
Data set [5] can be described thus: pKa1 values were determined by potentiometric titrations. The note with it: read-out: pKa1.

As to `CC(=O)NCC(=O)N[C@@H](CC(C)C)C(=O)N[C@@H](CC(=O)O)C(=O)N(C)[C@@H](Cc1ccccc1)C(N)=O` (HELM PEPTIDE1{[ac].G.L.D.[meF].[am]}$$$$V2.0), the pKa in data set [1] is 3.93. Regarding `CC(=O)N[C@@H](Cc1ccccc1)C(=O)N[C@@H](CCC(N)=O)C(=O)N[C@@H](CCCCN)C(=O)N(C)[C@@H](CC(C)C)C(N)=O` (HELM PEPTIDE1{[ac].F.Q.K.[meL].[am]}$$$$V2.0), the pKa in data set [2] is 10.1. As a reminder, the logD is the decadic logarithm of the distribution of all forms, ionised or not, between an organic phase and buffer at a given pH. High values mean higher lipophilicity, low ones lower lipophilicity. In data set [3], `CC(=O)N[C@@H](Cc1ccc(O)cc1)C(=O)NCC(=O)NCC(=O)N[C@@H](CCC(N)=O)C(N)=O` (Ac-YGGQ-NH2) had a logD of -2.59. The same measure, in the same setting: the figure for `CC(=O)N[C@@H](CO)C(=O)N(C)[C@@H](Cc1ccccc1)C(=O)NCC(=O)NCC(N)=O` (HELM PEPTIDE1{[ac].S.[meF].G.G.[am]}$$$$V2.0) is -1.51. For `CC(=O)N[C@@H](CCCCN)C(=O)N(C)CC(=O)N[C@@H](Cc1ccc(O)cc1)C(=O)N(C)[C@@H](CC(=O)O)C(N)=O` (HELM PEPTIDE1{[ac].K.[Sar].Y.[meD].[am]}$$$$V2.0), the pKa in data set [1] came to 3.6; in data set [4] it was 9.69. `CC(=O)N[C@@H](CC(=O)O)C(=O)N[C@@H](CCC(N)=O)C(=O)N[C@@H](CC(C)C)C(=O)N[C@@H](Cc1ccccc1)C(N)=O` (Ac-DQLF-NH2): the logD in data set [3] was above -2.5. The pKa in data set [5] turned out to be 3.97. In the case of `CC(=O)NCC(=O)N(C)CC(=O)N[C@@H](CC(C)C)C(=O)N[C@@H](Cc1ccccc1)C(N)=O` (HELM PEPTIDE1{[ac].G.[Sar].L.F.[am]}$$$$V2.0), the logD in data set [3] was 0.05. Same read-out and setting: the figure for `CC(=O)N[C@@H](Cc1ccccc1)C(=O)N[C@@H](CC(C)C)C(=O)N[C@H](C(=O)N(C)[C@@H](CC(C)C)C(N)=O)C(C)C` (HELM PEPTIDE1{[ac].F.L.V.[meL].[am]}$$$$V2.0) is 2.42. Turning to `CC(=O)NCC(=O)N(C)[C@@H](Cc1ccccc1)C(=O)N[C@@H](CCCCN)C(=O)N[C@@H](CC(=O)O)C(N)=O` (HELM PEPTIDE1{[ac].G.[meF].K.D.[am]}$$$$V2.0), the pKa came to 3.78 in data set [1] and 10.3 in data set [4]. As to `CC(=O)N[C@@H](CCCCN)C(=O)N(C)[C@@H](Cc1ccccc1)C(=O)NCC(=O)N(C)[C@@H](CC(C)C)C(N)=O` (HELM PEPTIDE1{[ac].K.[meF].G.[meL].[am]}$$$$V2.0), the logD in data set [3] is -1.33. The pKa in data set [2] was determined as 9.94. In turn, `CC(=O)N[C@@H](Cc1ccccc1)C(=O)N1CCC[C@H]1C(=O)N[C@@H](Cc1ccccc1)C(=O)N[C@@H](Cc1ccc(O)cc1)C(N)=O` (Ac-FPFY-NH2) showed a logD in data set [3] of 1.64.
